Reference: publication PMC3501595 (Biochemical pharmacology, 2012)

Assays:
[1] = target: topoisomerase IIβ (Homo sapiens, UniProt Q02880); experiment: cellular ICE assay of covalent enzyme-DNA complexes in K562 cells; assay type: cell-based
[2] = target: T1, yeast topoisomerase II (Saccharomyces cerevisiae, UniProt P06786); experiment: ATP/NADH-coupled DNA-independent ATPase assay, purified enzyme; assay type: biochemical
T1 sequence (P06786 1-1428): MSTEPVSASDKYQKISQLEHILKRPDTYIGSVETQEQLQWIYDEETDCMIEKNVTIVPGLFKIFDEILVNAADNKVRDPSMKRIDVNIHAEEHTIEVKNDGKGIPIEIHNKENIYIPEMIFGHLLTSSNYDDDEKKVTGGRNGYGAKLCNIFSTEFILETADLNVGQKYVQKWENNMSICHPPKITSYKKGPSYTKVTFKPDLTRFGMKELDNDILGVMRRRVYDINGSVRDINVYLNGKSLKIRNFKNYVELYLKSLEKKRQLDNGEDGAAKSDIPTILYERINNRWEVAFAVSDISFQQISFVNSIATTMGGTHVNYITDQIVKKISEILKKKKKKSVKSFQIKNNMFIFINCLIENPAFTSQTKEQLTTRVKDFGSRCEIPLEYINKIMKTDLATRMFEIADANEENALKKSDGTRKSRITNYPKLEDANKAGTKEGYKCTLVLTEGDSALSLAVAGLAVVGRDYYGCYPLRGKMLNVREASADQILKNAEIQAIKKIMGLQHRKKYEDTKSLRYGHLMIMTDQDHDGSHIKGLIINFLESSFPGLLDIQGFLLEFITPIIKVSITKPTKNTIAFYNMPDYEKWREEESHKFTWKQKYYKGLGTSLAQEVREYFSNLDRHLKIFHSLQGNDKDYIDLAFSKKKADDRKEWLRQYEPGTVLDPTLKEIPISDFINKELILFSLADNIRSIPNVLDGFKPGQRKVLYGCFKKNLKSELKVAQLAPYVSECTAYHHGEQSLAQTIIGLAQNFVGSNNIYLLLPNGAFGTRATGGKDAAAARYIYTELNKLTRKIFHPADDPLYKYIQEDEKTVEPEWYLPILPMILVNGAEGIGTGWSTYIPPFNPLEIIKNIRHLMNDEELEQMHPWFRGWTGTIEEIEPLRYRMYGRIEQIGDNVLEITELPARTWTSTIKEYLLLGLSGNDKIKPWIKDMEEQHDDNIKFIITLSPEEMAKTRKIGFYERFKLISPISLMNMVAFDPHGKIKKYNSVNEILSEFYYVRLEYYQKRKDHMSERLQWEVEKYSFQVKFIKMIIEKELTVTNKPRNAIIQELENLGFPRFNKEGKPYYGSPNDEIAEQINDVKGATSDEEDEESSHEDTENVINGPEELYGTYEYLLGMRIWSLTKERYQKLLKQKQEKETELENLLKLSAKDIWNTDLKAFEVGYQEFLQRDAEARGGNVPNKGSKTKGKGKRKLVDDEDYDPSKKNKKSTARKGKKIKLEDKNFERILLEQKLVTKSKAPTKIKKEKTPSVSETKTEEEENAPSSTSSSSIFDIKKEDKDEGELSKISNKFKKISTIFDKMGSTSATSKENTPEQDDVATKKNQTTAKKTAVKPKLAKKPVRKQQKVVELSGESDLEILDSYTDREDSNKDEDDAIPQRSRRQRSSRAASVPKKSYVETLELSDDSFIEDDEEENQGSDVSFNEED

[3] = target: T2, topoisomerase IIα (Homo sapiens, UniProt P11388); experiment: kDNA decatenation gel assay; assay type: biochemical
Summary of the method: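 Recombinant full-length human topoisomerase IIα. Decatenation: catenated kDNA networks released as individual minicircles in an ATP-dependent reaction, resolved on gel. Cleavage: closed circular pBR322 converted to linear DNA at 37 °C. All components were mixed on ice before the test compound was added. Complexes were trapped with SDS and resolved by ethidium bromide gel electrophoresis.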

[4] = target: T3, topoisomerase I (Homo sapiens, UniProt P11387); experiment: pBR322 DNA relaxation gel assay; assay type: biochemical
T3 sequence (P11387 2-765): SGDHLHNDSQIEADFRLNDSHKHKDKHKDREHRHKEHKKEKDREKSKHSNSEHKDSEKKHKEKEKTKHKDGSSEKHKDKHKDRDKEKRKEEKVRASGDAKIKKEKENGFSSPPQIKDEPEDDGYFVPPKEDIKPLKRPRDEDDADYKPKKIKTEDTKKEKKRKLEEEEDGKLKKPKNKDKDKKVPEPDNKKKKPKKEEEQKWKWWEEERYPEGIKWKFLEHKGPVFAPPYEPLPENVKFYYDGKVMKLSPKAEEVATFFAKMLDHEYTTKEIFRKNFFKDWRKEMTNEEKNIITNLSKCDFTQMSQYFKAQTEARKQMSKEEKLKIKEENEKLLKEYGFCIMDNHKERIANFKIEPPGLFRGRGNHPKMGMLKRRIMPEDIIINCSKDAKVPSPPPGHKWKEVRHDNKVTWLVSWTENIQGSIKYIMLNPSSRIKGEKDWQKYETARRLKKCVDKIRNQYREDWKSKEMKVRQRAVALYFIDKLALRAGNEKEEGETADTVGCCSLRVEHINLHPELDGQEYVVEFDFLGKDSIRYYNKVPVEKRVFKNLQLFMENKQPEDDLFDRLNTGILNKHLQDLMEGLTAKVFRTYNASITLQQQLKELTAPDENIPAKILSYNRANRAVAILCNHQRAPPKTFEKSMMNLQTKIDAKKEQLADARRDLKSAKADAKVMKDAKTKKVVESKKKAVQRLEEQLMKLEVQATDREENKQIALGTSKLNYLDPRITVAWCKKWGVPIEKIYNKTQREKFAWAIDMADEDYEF

[5] = target: T2, topoisomerase IIα; experiment: kDNA decatenation assay at […] ATP; assay type: biochemical

topoisomerase IIβ, sequence (Q02880 2-1626): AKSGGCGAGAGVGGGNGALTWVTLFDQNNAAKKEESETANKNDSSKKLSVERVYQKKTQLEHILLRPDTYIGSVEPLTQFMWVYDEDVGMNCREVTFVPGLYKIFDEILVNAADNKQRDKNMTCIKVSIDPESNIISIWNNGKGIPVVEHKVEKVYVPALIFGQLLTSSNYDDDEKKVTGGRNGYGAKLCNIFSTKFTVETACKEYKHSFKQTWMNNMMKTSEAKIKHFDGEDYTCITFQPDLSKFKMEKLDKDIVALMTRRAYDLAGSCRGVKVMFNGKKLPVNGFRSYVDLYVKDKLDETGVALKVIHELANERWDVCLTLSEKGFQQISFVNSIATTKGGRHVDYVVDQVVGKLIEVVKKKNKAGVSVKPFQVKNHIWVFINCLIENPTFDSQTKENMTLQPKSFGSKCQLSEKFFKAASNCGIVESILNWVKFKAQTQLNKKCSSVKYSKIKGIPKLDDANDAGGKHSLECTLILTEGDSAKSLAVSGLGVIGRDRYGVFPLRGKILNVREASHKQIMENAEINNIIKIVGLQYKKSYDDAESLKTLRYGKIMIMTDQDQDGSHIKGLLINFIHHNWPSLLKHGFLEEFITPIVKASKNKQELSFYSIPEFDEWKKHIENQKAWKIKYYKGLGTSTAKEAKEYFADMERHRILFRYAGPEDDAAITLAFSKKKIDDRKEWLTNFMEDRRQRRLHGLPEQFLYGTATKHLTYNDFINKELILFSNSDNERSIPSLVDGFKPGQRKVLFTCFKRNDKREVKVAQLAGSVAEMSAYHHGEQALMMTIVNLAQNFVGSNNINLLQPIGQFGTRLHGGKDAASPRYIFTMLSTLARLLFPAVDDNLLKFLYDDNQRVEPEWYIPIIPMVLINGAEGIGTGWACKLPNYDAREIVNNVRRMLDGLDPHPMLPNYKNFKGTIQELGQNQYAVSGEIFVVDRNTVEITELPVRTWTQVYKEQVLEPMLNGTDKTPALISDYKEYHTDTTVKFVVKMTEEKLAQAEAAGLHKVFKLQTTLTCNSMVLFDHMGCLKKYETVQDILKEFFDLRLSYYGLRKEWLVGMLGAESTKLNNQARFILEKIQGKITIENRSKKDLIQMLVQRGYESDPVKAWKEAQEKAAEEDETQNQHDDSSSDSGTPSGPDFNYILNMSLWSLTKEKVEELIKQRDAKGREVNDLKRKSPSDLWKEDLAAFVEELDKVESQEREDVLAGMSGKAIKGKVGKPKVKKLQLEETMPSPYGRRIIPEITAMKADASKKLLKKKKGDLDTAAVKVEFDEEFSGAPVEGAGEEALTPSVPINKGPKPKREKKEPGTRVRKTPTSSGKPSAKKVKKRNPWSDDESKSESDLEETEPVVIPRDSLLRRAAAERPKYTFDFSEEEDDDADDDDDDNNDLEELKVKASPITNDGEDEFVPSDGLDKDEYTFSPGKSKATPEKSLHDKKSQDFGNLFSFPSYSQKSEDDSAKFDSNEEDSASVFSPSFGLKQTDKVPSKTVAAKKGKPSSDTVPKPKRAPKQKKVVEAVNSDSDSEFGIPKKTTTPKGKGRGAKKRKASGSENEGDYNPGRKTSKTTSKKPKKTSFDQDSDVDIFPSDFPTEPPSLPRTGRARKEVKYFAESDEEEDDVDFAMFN
T2 sequence (P11388 whole entry): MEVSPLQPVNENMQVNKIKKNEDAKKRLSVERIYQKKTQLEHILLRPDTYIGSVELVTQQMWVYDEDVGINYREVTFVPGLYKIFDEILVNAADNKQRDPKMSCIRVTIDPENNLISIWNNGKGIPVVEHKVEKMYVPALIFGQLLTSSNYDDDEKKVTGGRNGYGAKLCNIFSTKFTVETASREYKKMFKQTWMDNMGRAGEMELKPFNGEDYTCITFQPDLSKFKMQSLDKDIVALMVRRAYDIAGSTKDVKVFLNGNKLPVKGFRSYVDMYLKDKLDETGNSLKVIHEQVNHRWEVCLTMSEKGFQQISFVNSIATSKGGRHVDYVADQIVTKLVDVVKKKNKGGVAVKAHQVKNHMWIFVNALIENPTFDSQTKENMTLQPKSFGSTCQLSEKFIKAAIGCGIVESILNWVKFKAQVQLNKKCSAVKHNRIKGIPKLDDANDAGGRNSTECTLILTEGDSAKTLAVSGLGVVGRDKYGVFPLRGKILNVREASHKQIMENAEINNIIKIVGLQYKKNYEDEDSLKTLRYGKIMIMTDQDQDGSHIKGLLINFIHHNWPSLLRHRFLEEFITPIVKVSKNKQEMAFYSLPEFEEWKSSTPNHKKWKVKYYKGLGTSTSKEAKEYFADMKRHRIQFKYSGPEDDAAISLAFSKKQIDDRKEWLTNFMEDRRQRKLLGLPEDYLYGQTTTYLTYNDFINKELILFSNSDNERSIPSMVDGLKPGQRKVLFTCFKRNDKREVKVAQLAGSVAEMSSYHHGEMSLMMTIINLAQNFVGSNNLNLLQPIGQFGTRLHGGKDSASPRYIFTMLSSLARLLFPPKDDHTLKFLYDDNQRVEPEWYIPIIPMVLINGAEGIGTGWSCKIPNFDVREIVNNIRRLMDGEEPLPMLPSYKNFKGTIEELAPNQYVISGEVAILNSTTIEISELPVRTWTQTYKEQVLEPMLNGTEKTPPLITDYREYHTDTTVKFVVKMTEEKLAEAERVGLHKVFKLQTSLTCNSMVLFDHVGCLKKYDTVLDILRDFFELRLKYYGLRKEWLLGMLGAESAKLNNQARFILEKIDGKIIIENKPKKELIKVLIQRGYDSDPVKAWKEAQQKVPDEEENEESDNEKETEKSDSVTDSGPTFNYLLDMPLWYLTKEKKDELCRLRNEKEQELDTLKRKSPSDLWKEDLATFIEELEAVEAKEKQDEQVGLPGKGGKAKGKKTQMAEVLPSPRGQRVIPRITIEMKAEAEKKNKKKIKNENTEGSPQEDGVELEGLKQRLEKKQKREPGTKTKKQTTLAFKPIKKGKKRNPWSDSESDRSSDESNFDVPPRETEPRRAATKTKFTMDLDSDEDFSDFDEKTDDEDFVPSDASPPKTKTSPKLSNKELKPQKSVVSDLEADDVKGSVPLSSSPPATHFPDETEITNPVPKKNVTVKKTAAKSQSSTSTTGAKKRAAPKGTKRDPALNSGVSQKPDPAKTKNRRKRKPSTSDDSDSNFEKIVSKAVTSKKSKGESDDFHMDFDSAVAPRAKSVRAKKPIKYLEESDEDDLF

SMILES | cellular ICE assay of covalent enzyme-DNA complexes in K562 cells [1] | Ki [2] | IC50 [3] | IC50 [4] | IC50 [5]
COc1cc([C@@H]2c3cc4c(cc3[C@@H](O[C@@H]3O[C@@H]5CO[C@@H](C)O[C@H]5[C@H](O)[C@H]3O)[C@H]3COC(=O)[C@H]23)OCO4)cc(OC)c1O [etoposide, reference compound] | Both dovitinib and etoposide also induced concentration dependent increases in the amount of the topoisomerase IIβ-covalent complex |  |  |  | 
CN1CCN(c2ccc3nc(-c4c(N)c5c(F)cccc5[nH]c4=O)[nH]c3c2)CC1 [dovitinib] | Both dovitinib and etoposide also induced concentration dependent increases in the amount of the topoisomerase IIβ-covalent complex | 2.4 ± 1.5 µM | 13 ± 4 µM | 6.2 ± 1.7 µM | 
Nc1ncnc2c1ncn2[C@@H]1O[C@H](COP(=O)(O)OP(=O)(O)NP(=O)(O)O)[C@@H](O)[C@H]1O [AMP-PNP] |  |  |  |  | 2 ± 0.4 µM
